Experiments:
Type in all cases: ADME, organism-based, Macaca mulatta
[1] = Biodistribution in rhesus monkey retina at 150.3 MBq, iv after 57.5 mins; conditions: in vivo
Hippocampus [2] = assay: Biodistribution in rhesus monkey hippocampus at 150.3 MBq, iv after 41 mins; conditions: in vivo
Outline: (§1)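 Male rhesus monkey under ketamine 10 mg/kg im, head fixed; 20 min 68Ge-68Ga transmission scan, then 90 min dynamic 3D PET (6×0.5, 7×1, 20×2, 8×5 min frames) after iv [11C]-labelled tracer in saline, specific radioactivity about 2.9 TBq/μmol at injection. Regions defined on T1-weighted MRI; uptake expressed as % injected dose per mL.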

Hippocampus [3] = assay: Biodistribution in rhesus monkey hippocampus at 150.3 MBq, iv after 49 mins; conditions: in vivo; outline: as §1
[4] = Biodistribution in rhesus monkey retina at 150.3 MBq, iv after 2.75 mins; conditions: in vivo, 165 s
Striatum [5] = assay: Biodistribution in rhesus monkey striatum at 150.3 MBq, iv after 23 mins; conditions: in vivo
[6] = Biodistribution in rhesus monkey occipital lobe at 150.3 MBq, iv after 49 mins; conditions: in vivo
Outline: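 A male rhesus monkey was anaesthetised with ketamine 10 mg/kg im and placed in a head fixation device. A 20 min 68Ge-68Ga transmission scan was run for attenuation correction. Radiotracer in saline (pH 7.4) was given iv, about 52 pmol (18 ng), at 2.9 TBq/μmol at injection. A dynamic 3D PET scan followed for 90 min. Regional VOIs were defined on a T1-weighted MRI, with uptake expressed as %ID/mL.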

[7] = Biodistribution in rhesus monkey entorhinal cortex at 150.3 MBq, iv after 0.75 mins; conditions: in vivo, 45 s
Outline: (§2)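 Single male rhesus monkey anesthetized with ketamine 10 mg/kg im, head fixed. Attenuation correction by 20 min 68Ge-68Ga transmission scan. [11C]-tracer in saline (pH 7.4) given iv, specific radioactivity 2.9 TBq/μmol at injection. Dynamic 3D PET emission scan over 90 min in frames of 0.5 to 5 min. MRI T1 images used to define VOIs. Uptake expressed as […].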

Striatum [8] = assay: Biodistribution in rhesus monkey striatum at 150.3 MBq, iv after 1.75 mins; conditions: in vivo, 105 s
[9] = Biodistribution in rhesus monkey entorhinal cortex at 150.3 MBq, iv after 25 mins; conditions: in vivo; outline: as §2
[10] = Biodistribution in rhesus monkey cerebellum at 150.3 MBq, iv after 47 mins; conditions: in vivo
Outline: (§3)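 Male rhesus monkey under ketamine (10 mg/kg im) with head fixation. After a 20 min 68Ge-68Ga transmission scan, the [11C]-labelled tracer in saline (pH 7.4) was injected iv, at 2.9 TBq/μmol specific radioactivity at injection. A dynamic 3D PET scan followed over 90 min (6×0.5, 7×1, 20×2, 8×5 min frames). Regions were defined on T1-weighted 1.5 T MRI, and uptake is given as %ID/mL.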

[11] = Biodistribution in rhesus monkey entorhinal cortex at 150.3 MBq, iv after 49 mins; conditions: in vivo; outline: as §2
Hippocampus [12] = assay: Biodistribution in rhesus monkey hippocampus at 150.3 MBq, iv after 1.25 mins; conditions: in vivo, 75 s; outline: as §2
[13] = Biodistribution in rhesus monkey entorhinal cortex at 150.3 MBq, iv after 27 mins; conditions: in vivo, 0.45 h; outline: as §2
[14] = Biodistribution in rhesus monkey retina at 150.3 MBq, iv after 47 mins; conditions: in vivo
[15] = Biodistribution in rhesus monkey cingulate cortex at 150.3 MBq, iv after 47 mins; conditions: in vivo; outline: as §3
[16] = Biodistribution in rhesus monkey cingulate cortex at 150.3 MBq, iv after 2.25 mins; conditions: in vivo, 135 s; outline: as §3
Striatum [17] = assay: Biodistribution in rhesus monkey striatum at 150.3 MBq, iv after 82.5 mins; conditions: in vivo, 1.375 h
Striatum [18] = assay: Biodistribution in rhesus monkey striatum at 150.3 MBq, iv after 45 mins; conditions: in vivo, 0.75 h
[19] = Biodistribution in rhesus monkey cingulate cortex at 150.3 MBq, iv after 41 mins; conditions: in vivo; outline: as §3
[20] = Biodistribution in rhesus monkey cingulate cortex at 150.3 MBq, iv after 6.5 mins; conditions: in vivo; outline: as §2
[21] = Biodistribution in rhesus monkey retina at 150.3 MBq, iv after 37 mins; conditions: in vivo
[22] = Biodistribution in rhesus monkey cerebellum at 150.3 MBq, iv after 0.25 mins; conditions: in vivo, 15 s; outline: as §3
Hippocampus [23] = assay: Biodistribution in rhesus monkey hippocampus at 150.3 MBq, iv after 4.5 mins; conditions: in vivo, 0.075 h; outline: as §1
[24] = Biodistribution in rhesus monkey cingulate cortex at 150.3 MBq, iv after 39 mins; conditions: in vivo, 0.65 h; outline: as §3
Hippocampus [25] = assay: Biodistribution in rhesus monkey hippocampus at 150.3 MBq, iv after 82.5 mins; conditions: in vivo, 1.375 h; outline: as §1
[26] = Biodistribution in rhesus monkey retina at 150.3 MBq, iv after 87.5 mins; conditions: in vivo
[27] = Biodistribution in rhesus monkey occipital lobe at 150.3 MBq, iv after 8.5 mins; conditions: in vivo
Hippocampus [28] = assay: Biodistribution in rhesus monkey hippocampus at 150.3 MBq, iv after 37 mins; conditions: in vivo; outline: as §1
[29] = Biodistribution in rhesus monkey cerebellum at 150.3 MBq, iv after 72.5 mins; conditions: in vivo; outline: as §3
[30] = Biodistribution in rhesus monkey cingulate cortex at 150.3 MBq, iv after 21 mins; conditions: in vivo, 0.35 h; outline: as §3
[31] = Biodistribution in rhesus monkey retina at 150.3 MBq, iv after 23 mins; conditions: in vivo
Hippocampus [32] = assay: Biodistribution in rhesus monkey hippocampus at 150.3 MBq, iv after 0.25 mins; conditions: in vivo, 15 s; outline: as §2
[33] = Biodistribution in rhesus monkey entorhinal cortex at 150.3 MBq, iv after 2.25 mins; conditions: in vivo, 135 s; outline: as §2
[34] = Biodistribution in rhesus monkey cingulate cortex at 150.3 MBq, iv after 7.5 mins; conditions: in vivo, 0.125 h; outline: as §2
[35] = Biodistribution in rhesus monkey cingulate cortex at 150.3 MBq, iv after 11 mins; conditions: in vivo; outline: as §3
Hippocampus [36] = assay: Biodistribution in rhesus monkey hippocampus at 150.3 MBq, iv after 77.5 mins; conditions: in vivo; outline: as §1
Striatum [37] = assay: Biodistribution in rhesus monkey striatum at 150.3 MBq, iv after 67.5 mins; conditions: in vivo, 1.125 h
[38] = Biodistribution in rhesus monkey cingulate cortex at 150.3 MBq, iv after 0.25 mins; conditions: in vivo, 15 s; outline: as §3
[39] = Biodistribution in rhesus monkey cingulate cortex at 150.3 MBq, iv after 82.5 mins; conditions: in vivo, 1.375 h; outline: as §2
[40] = Biodistribution in rhesus monkey entorhinal cortex at 150.3 MBq, iv after 35 mins; conditions: in vivo; outline: as §2
[41] = Biodistribution in rhesus monkey occipital lobe at 150.3 MBq, iv after 3.5 mins; conditions: in vivo; outline: as §1
[42] = Biodistribution in rhesus monkey cerebellum at 150.3 MBq, iv after 23 mins; conditions: in vivo; outline: as §3
[43] = Biodistribution in rhesus monkey cerebellum at 150.3 MBq, iv after 13 mins; conditions: in vivo; outline: as §3
[44] = Biodistribution in rhesus monkey retina at 150.3 MBq, iv after 41 mins; conditions: in vivo

- Drug uptake [1]: 55.05 kBq/ml
- Drug uptake (Hippocampus [2]): 11.5929 kBq/ml
- Drug uptake (Hippocampus [3]): 9.828 kBq/ml
- Drug uptake [4]: 37.33 kBq/ml
- Drug uptake (Striatum [5]): 18.52 kBq/ml
- Drug uptake [6]: 9.036 kBq/ml
- Drug uptake [7]: 36.57 kBq/ml
- Drug uptake (Striatum [8]): 56.85 kBq/ml
- Drug uptake [9]: 17.3 kBq/ml
- Drug uptake [10]: 10.15 kBq/ml
- Drug uptake [11]: 9.688 kBq/ml
- Drug uptake (Hippocampus [12]): 55.94 kBq/ml
- Drug uptake [13]: 14.48 kBq/ml
- Drug uptake [14]: 57.02 kBq/ml
- Drug uptake [15]: 10.29 kBq/ml
- Drug uptake [16]: 50.61 kBq/ml
- Drug uptake (Striatum [17]): 8.324 kBq/ml
- Drug uptake (Striatum [18]): 11.04 kBq/ml
- Drug uptake [19]: 10.93 kBq/ml
- Drug uptake [20]: 35.15 kBq/ml
- Drug uptake [21]: 57.39 kBq/ml
- Drug uptake [22]: 40.52 kBq/ml
- Drug uptake (Hippocampus [23]): 41.63 kBq/ml
- Drug uptake [24]: 11.74 kBq/ml
- Drug uptake (Hippocampus [25]): 8.042 kBq/ml
- Drug uptake [26]: 52.04 kBq/ml
- Drug uptake [27]: 25.53 kBq/ml
- Drug uptake (Hippocampus [28]): 12.43 kBq/ml
- Drug uptake [29]: 8.18 kBq/ml
- Drug uptake [30]: 17.1 kBq/ml
- Drug uptake [31]: 54.68 kBq/ml
- Drug uptake (Hippocampus [32]): 39.52 kBq/ml
- Drug uptake [33]: 40.15 kBq/ml
- Drug uptake [34]: 32.75 kBq/ml
- Drug uptake [35]: 25.93 kBq/ml
- Drug uptake (Hippocampus [36]): 8.119 kBq/ml
- Drug uptake (Striatum [37]): 9.576 kBq/ml
- Drug uptake [38]: 46.02 kBq/ml
- Drug uptake [39]: 9.311 kBq/ml
- Drug uptake [40]: 11.33 kBq/ml
- Drug uptake [41]: 37.15 kBq/ml
- Drug uptake [42]: 16.31 kBq/ml
- Drug uptake [43]: 21.2714 kBq/ml
- Drug uptake [44]: 57.19 kBq/ml
Structure (SMILES): [11CH3]Oc1cccc(C(=O)NCCN2CCN(c3ncccc3C#N)CC2)c1
